Experiment [1] has as its system Trypanosoma cruzi. The experiment is described as follows: Inhibitory activity against Trypanosoma cruzi Y epimastigotes. It is filed as functional, organism-based. An outline of the steps: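 Epimastigotes in sterile screw-cap tubes, drugs in absolute ethanol at 1, 5, 15 and 25 µg/mL, each in triplicate; ethanol-only control and medium blank. Growth read as absorbance at 600 nm against medium; percent inhibition = 100 − (ΔA_drug × 100)/ΔA_control, ΔA taken between start and end of culture.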

The test system of experiment [2] is Trypanosoma cruzi. As to the kind of experiment: Inhibitory activity against Trypanosoma cruzi amastigotes. It is filed as functional, organism-based. Conditions: for IC50: Trypanosoma cruzi. An outline of the steps:
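Gamma-irradiated L6E9 myoblasts in DMEM/20% fetal calf serum, 24 h at 37 °C, then infected with 4.17 × 10⁶ trypomastigotes/well for 2 h (7% CO2). After washing, medium with 1 µCi/mL [5,6-³H]uracil and drug in ethanol added; TCA-precipitable ³H measured at day 3. Host toxicity up to 50 µM by phase-contrast microscopy; values are means of three experiments.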

In ChEMBL document CHEMBL1147733, “Design, synthesis, and biological evaluation of phosphinopeptides against Trypanosoma cruzi targeting trypanothione biosynthesis” (J Med Chem, 2006) one finds IC50 and Inhibition data, which are given here for eight molecules.

SMILES strings stand for the structures.

By IC50 is commonly meant the point on the concentration scale where inhibition reaches its midpoint. A low value points to greater potency in that assay. For `CCP(=O)(O)CNC(=O)[C@H](CC(C)C)NC(=O)CCC(N)C(=O)O` (some centres not stated), the IC50 in the experiment on Trypanosoma cruzi [1] and in the experiment with Trypanosoma cruzi [2] was above 50 µM throughout.

By Inhibition is commonly meant the relative decrease from the control value, in per cent. Higher therefore signals strong suppression. The molecule `CCCCCCCP(=O)(O)CNC(=O)[C@H](CC(C)C)NC(=O)CCC(N)C(=O)O` (some centres not stated) returned an IC50 with Trypanosoma cruzi [1] above 50 µM. In the experiment with Trypanosoma cruzi [2], this molecule showed an Inhibition of 31% and an IC50 above 50 µM.

Regarding `CCCCCP(=O)(O)CNC(=O)[C@H](CC(C)C)NC(=O)CCC(N)C(=O)O` (some centres not stated), the IC50 in the experiment on Trypanosoma cruzi [1] was above 50 µM; in the experiment on Trypanosoma cruzi [2], 14.2 µM.

Consider `CCCP(=O)(O)CNC(=O)[C@H](CC(C)C)NC(=O)CCC(N)C(=O)O` (some centres not stated), for which the IC50 in the experiment on Trypanosoma cruzi [1] and with Trypanosoma cruzi [2] was above 50 µM throughout.

Regarding `CCCCCCP(=O)(O)CNC(=O)[C@H](CC(C)C)NC(=O)CCC(N)C(=O)O` (some centres not stated), in the experiment with Trypanosoma cruzi [1], the IC50 is above 50 µM. In the experiment with Trypanosoma cruzi [2], this molecule returned an Inhibition of 45% and an IC50 above 50 µM.

In the case of `N#CSCCOc1ccc(Oc2ccccc2)cc1`, the IC50 with Trypanosoma cruzi [2] came out at 2 µM.

Turning to `CC(C)C[C@H](NC(=O)CCC(N)C(=O)O)C(=O)NCP(C)(=O)O` (some centres not stated), the IC50 with Trypanosoma cruzi [1] and with Trypanosoma cruzi [2] was above 50 µM throughout.

`CCCCP(=O)(O)CNC(=O)[C@H](CC(C)C)NC(=O)CCC(N)C(=O)O` (some centres not stated): the IC50 with Trypanosoma cruzi [1] is above 50 µM; with Trypanosoma cruzi [2], 9.8 µM.
